Data on seven compounds can be found in ChEMBL document CHEMBL1137919, “Dipeptidyl aspartyl fluoromethylketones as potent caspase inhibitors: SAR of the N-protecting group” (Bioorg Med Chem Lett, 2004).

Experiment [1] has as its system HeLa. Put plainly: Protecting effect against apoptosis induced by TNF-alpha in HeLa cells was determined. In kind it is functional, Homo sapiens. In a few lines: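 HeLa cells exposed to TNF-a to induce apoptosis, with test inhibitor present. Viability read out as calcein AM uptake. The value reported is the inhibitor concentration giving 50% cell protection.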

Experiment [2] deals with T1, Caspase-3 (Homo sapiens, UniProt P42574).
T1 sequence (P42574 whole entry): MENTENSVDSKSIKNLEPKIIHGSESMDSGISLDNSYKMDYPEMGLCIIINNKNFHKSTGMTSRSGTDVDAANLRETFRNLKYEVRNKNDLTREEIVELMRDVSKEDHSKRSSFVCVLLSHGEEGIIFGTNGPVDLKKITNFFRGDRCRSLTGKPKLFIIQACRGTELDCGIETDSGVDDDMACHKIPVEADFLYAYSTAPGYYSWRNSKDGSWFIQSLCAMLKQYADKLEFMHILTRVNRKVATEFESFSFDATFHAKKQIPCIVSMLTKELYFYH
Put plainly: Inhibitory activity against human recombinant caspase-3.

Experiment [3] can be described thus: Inhibition concentration required against cathepsin B. The arrangement: species or system Homo sapiens.
The nature of experiment [4]: Percent survival of the mice after 3h treatment was determined after induction of apoptosis by anti-Fas antibody; Dose is 10 mg/kg. As to conditions: Mus musculus. In kind it is functional. In a few lines:
(§1)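 Mouse anti-Fas lethality model: mice given 8 µg anti-Fas monoclonal antibody (clone JO-2) IV, then 5 min later an IV dose of inhibitor (0.25–10 mg/kg) or vehicle. The aqueous vehicle contained 50 mM Tris–HCl. Six mice per group. Survivors were counted at 1, 3, 6 and 24 h and at 5 days, expressed as % of the animals in the group.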

The nature of experiment [5]: Percent survival of the mice after 24 hr treatment was determined after induction of apoptosis by anti-Fas antibody; Dose is 10 mg/kg. In kind it is functional. As to conditions: Mus musculus. In a few lines:
as §1

A short description of experiment [6]: Percent survival of the mice after 5 days treatment was determined after induction of apoptosis by anti-Fas antibody; Dose is 1 mg/kg. In kind it is functional. As to conditions: Mus musculus, 120 h. In a few lines: as §1
Experiment [7] in a line: Percent survival of the mice after 5 days treatment was determined after induction of apoptosis by anti-Fas antibody; Dose is 0.5 mg/kg. In kind it is functional. The note with it: Mus musculus, 120 h. In a few lines: as §1
The nature of experiment [8]: Percent survival of the mice after 1 hr treatment was determined after induction of apoptosis by anti-Fas antibody; Dose is 0 mg/kg. In kind it is functional, Mus musculus. In a few lines:
as §1

Experiment [9] in a line: Inhibition concentration required against caspase-1.
Experiment [10] in a line: Percent survival of the mice after 6 hr treatment was determined after induction of apoptosis by anti-Fas antibody; Dose is 0.5 mg/kg. The note with it: Mus musculus. In kind it is functional. In a few lines: as §1
Experiment [11] in a line: Percent survival of the mice after 5 days treatment was determined after induction of apoptosis by anti-Fas antibody; Dose is 0.25 mg/kg. In kind it is functional. As to conditions: Mus musculus, 120 h. In a few lines:
as §1

A short description of experiment [12]: Percent survival of the mice after 24 hr treatment was determined after induction of apoptosis by anti-Fas antibody; Dose is 0.5 mg/kg. In kind it is functional. The note with it: Mus musculus. In a few lines: as §1
Experiment [13] concerns the target T2, Caspase-9 (Homo sapiens, UniProt P55211).
T2 sequence (P55211 whole entry): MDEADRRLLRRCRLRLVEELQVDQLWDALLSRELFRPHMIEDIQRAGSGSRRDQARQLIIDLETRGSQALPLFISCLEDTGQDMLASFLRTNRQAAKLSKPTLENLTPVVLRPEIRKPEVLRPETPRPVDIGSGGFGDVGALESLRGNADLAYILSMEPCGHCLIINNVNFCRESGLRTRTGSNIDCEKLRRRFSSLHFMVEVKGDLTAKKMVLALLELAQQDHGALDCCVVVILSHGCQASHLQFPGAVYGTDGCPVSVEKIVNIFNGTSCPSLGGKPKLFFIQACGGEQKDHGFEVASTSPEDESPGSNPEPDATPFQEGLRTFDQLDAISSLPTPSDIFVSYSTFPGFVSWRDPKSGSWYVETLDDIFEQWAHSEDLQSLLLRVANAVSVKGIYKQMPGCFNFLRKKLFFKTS
Put plainly: Inhibition concentration required against caspase-9.

A short description of experiment [14]: Inhibition concentration required against factor Xa.
The nature of experiment [15]: Percent survival of the mice after 1 hr treatment was determined after induction of apoptosis by anti-Fas antibody; Dose is 10 mg/kg. The note with it: Mus musculus. In kind it is functional. In a few lines: as §1
Experiment [16] is described as follows: Percent survival of the mice after 24 hr treatment was determined after induction of apoptosis by anti-Fas antibody; Dose is 0.25 mg/kg. In kind it is functional. The note with it: Mus musculus. In a few lines: as §1
A short description of experiment [17]: Percent survival of the mice after 24 hr treatment was determined after induction of apoptosis by anti-Fas antibody; Dose is 0 mg/kg. In kind it is functional, Mus musculus. In a few lines: as §1
The nature of experiment [18]: Percent survival of the mice after 3h treatment was determined after induction of apoptosis by anti-Fas antibody; Dose is 1 mg/kg. In kind it is functional. The note with it: Mus musculus. In a few lines: as §1
The nature of experiment [19]: Percent survival of the mice after 1 hr treatment was determined after induction of apoptosis by anti-Fas antibody; Dose is 0.25 mg/kg. In kind it is functional. The note with it: Mus musculus. In a few lines: as §1
Experiment [20] in a line: Percent survival of the mice after 6 hr treatment was determined after induction of apoptosis by anti-Fas antibody; Dose is 1 mg/kg. As to conditions: Mus musculus. In kind it is functional. In a few lines: as §1
A short description of experiment [21]: Percent survival of the mice after 1 hr treatment was determined after induction of apoptosis by anti-Fas antibody; Dose is 0.5 mg/kg. In kind it is functional. As to conditions: Mus musculus. In a few lines:
as §1

The nature of experiment [22]: Percent survival of the mice after 1 hr treatment was determined after induction of apoptosis by anti-Fas antibody; Dose is 1 mg/kg. In kind it is functional. The note with it: Mus musculus. In a few lines: as §1
The target of experiment [23] is T3, Caspase-7 (Homo sapiens, UniProt P55210).
T3 sequence (P55210 whole entry): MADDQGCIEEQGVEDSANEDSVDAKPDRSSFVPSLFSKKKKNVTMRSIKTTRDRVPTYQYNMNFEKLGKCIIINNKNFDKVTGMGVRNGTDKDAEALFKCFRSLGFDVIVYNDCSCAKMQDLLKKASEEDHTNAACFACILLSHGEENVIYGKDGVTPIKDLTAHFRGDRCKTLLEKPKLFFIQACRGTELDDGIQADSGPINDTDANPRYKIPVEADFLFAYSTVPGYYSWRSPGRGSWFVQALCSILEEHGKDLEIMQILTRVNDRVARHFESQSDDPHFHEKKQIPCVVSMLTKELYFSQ
Put plainly: Inhibition concentration required against caspase-7.

The nature of experiment [24]: Percent survival of the mice after 6 hr treatment was determined after induction of apoptosis by anti-Fas antibody; Dose is 10 mg/kg. The note with it: Mus musculus. In kind it is functional. In a few lines: as §1
The nature of experiment [25]: Percent survival of the mice after 3h treatment was determined after induction of apoptosis by anti-Fas antibody; Dose is 0.25 mg/kg. In kind it is functional. The note with it: Mus musculus. In a few lines: as §1
Experiment [26] addresses Caspase-8 (Homo sapiens, UniProt Q14790). Put plainly: Inhibition concentration required against caspase-8.
The target in experiment [27] is T4, Calpain-1 catalytic subunit (Homo sapiens, UniProt P07384).
T4 sequence (P07384 whole entry): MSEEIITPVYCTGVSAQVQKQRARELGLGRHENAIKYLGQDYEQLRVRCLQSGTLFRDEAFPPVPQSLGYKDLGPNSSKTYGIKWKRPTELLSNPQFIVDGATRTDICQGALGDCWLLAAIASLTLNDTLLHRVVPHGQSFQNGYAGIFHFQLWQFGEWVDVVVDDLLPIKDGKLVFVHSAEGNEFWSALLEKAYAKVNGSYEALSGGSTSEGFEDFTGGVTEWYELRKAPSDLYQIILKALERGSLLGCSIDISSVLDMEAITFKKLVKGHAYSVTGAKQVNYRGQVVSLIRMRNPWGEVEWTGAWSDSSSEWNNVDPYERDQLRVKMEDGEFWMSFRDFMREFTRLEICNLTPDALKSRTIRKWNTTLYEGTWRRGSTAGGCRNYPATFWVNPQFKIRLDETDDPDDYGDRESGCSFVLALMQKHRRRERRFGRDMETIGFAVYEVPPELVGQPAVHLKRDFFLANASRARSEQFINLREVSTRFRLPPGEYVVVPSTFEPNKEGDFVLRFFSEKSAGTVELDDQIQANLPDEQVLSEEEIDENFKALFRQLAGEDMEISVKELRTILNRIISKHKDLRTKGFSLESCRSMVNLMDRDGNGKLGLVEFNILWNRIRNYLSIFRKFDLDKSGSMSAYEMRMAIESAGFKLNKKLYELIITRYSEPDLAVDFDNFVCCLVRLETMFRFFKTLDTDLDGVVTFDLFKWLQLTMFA
Put plainly: Inhibition concentration required against calpain-1.

Experiment [28] is described as follows: Percent survival of the mice after 24 hr treatment was determined after induction of apoptosis by anti-Fas antibody; Dose is 1 mg/kg. In kind it is functional. The note with it: Mus musculus. In a few lines:
as §1

Experiment [29] in a line: Percent survival of the mice after 3h treatment was determined after induction of apoptosis by anti-Fas antibody; Dose is 0.5 mg/kg. In kind it is functional. The note with it: Mus musculus. In a few lines:
as §1

The nature of experiment [30]: Percent survival of the mice after 3h treatment was determined after induction of apoptosis by anti-Fas antibody; Dose is 0 mg/kg. In kind it is functional, Mus musculus. In a few lines:
as §1

The nature of experiment [31]: Percent survival of the mice after 6 hr treatment was determined after induction of apoptosis by anti-Fas antibody; Dose is 0 mg/kg. In kind it is functional, Mus musculus. In a few lines:
as §1

Experiment [32] is described as follows: Percent survival of the mice after 5 days treatment was determined after induction of apoptosis by anti-Fas antibody; Dose is 10 mg/kg. In kind it is functional. As to conditions: Mus musculus, 120 h. In a few lines: as §1
Experiment [33] in a line: Percent survival of the mice after 5 days treatment was determined after induction of apoptosis by anti-Fas antibody; Dose is 0 mg/kg. In kind it is functional, Mus musculus. In a few lines: as §1
Experiment [34] is described as follows: Percent survival of the mice after 6 hr treatment was determined after induction of apoptosis by anti-Fas antibody; Dose is 0.25 mg/kg. In kind it is functional. The note with it: Mus musculus. In a few lines: as §1

Sequence of Caspase-8 (Q14790 217-374 limits assumed): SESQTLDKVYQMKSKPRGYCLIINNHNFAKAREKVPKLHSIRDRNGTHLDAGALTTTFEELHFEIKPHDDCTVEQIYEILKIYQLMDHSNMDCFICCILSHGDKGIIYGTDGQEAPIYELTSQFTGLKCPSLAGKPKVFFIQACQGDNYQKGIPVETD
Sequence of Caspase-8 (Q14790 385-479 limits assumed): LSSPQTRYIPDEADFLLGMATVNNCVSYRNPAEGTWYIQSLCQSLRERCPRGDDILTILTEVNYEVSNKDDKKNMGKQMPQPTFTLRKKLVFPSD

`CC(C)[C@H](NC(=O)OCc1cc(Cl)ccc1Cl)C(=O)NC(CC(=O)O)C(=O)CF` (stereo not given in full) registered a Protection in [1] of 100 nM.

For the compound `CC(C)[C@H](NC(=O)OCc1ccc(Cl)c(Cl)c1)C(=O)NC(CC(=O)O)C(=O)CF` (stereo not given in full), in experiment [1], the Protection came to 150 nM.

Consider `CC(C)[C@H](NC(=O)OCc1ccc(F)cc1)C(=O)NC(CC(=O)O)C(=O)CF` (stereo not given in full), for which the Protection in experiment [1] is 150 nM.

On to `CC(C)[C@H](NC(=O)OCc1ccc(Cl)cc1Cl)C(=O)NC(CC(=O)O)C(=O)CF` (stereo not given in full), for which the IC50 (in general, the concentration that gives 50% inhibition) was 25 nM in [2]; roughly 10 µM in experiment [3]; 26 nM in experiment [9]; 9 nM in experiment [13]; greater than 100 µM in experiment [14]; 10 nM in [23]. Moreover, the IC50 is 6 nM in [26] and roughly 5 µM in [27]. The survival at 10 mg/kg in experiment [4], in experiment [5], in [15], in experiment [24] and in [32] was 100% throughout. The survival at 1 mg/kg in [6], in experiment [18], in experiment [20], in experiment [22] and in experiment [28] was 100% throughout. The survival at 0.5 mg/kg was determined as 50% in experiment [7]; 83% in experiment [10]; 50% in experiment [12]; 100% in [21]; 100% in experiment [29]. Further, the Survival in [8], in [17], in experiment [30], in experiment [31] and in [33] was 0% throughout. Moreover, the survival at 0.25 mg/kg in [11] was determined as 16%; in experiment [16] it was 33%; in experiment [19], 100%; in [25], 100%; in [34] it was 83%. The compound also registered a Protection in [1] of 100 nM.

`CC(C)[C@H](NC(=O)OCC1CCCC1)C(=O)NC(CC(=O)O)C(=O)CF` (stereo not given in full) yielded a Protection in experiment [1] of 300 nM.

Turning to `CC(C)[C@H](NC(=O)OCc1ccccc1)C(=O)NC(CC(=O)O)C(=O)CF` (stereo not given in full), the Protection in experiment [1] is given as 250 nM.

Turning to `COC(=O)N[C@H](C(=O)NC(CC(=O)O)C(=O)CF)C(C)C` (stereo not given in full), in experiment [1], the Protection came out at 500 nM.
